# Assay results published in ChEMBL document CHEMBL1144519, “A Pd(0) based cross-coupling approach to the synthesis of 2-amidopurines and their evaluation as CDK inhibitors” (Bioorg Med Chem, 2007).
# pIC50: −log10 of the molar value.
# Key:
# [1] = Inhibition of CDK1/Cyclin B from M phase starfish oocytes; design: species or system Marthasterias glacialis; conditions: oocyte
# How it was run: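 CDK1/cyclin B extracted in homogenization buffer from M-phase Marthasterias glacialis oocytes and affinity-purified on p9CKShs1-Sepharose, eluted with free p9CKShs1. Read-out was P81 phosphocellulose binding, phosphoric acid washes and scintillation counting. Values are blank-subtracted, % of uninhibited activity, with DMSO controls.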
# [2] = target: Cyclin-dependent kinase 5/CDK5 activator 1 (Homo sapiens, UniProt Q00535); assay: Inhibition of recombinant mammalian CDK5/p25 expressed in Escherichia coli
# How it was run: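 Kinase was CDK5 with p25, a truncated p35 activator. Phosphate incorporation was measured on P81 phosphocellulose paper by scintillation counting. Activity is blank-corrected and expressed as % of activity without inhibitor, with DMSO controls.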
# Cyclin-dependent kinase 5/CDK5 activator 1, sequence (Q00535 whole entry, the tested form may be a part): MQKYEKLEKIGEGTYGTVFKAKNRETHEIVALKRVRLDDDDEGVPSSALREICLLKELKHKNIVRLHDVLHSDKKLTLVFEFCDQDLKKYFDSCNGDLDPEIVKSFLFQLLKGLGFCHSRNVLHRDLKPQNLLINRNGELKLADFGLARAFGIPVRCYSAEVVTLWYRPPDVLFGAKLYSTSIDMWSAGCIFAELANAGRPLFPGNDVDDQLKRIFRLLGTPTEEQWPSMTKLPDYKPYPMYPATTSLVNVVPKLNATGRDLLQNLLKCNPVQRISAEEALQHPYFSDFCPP
# Cyclin-dependent kinase 5/CDK5 activator 1, sequence (Q15078 whole entry, further chain, the tested form may be a part): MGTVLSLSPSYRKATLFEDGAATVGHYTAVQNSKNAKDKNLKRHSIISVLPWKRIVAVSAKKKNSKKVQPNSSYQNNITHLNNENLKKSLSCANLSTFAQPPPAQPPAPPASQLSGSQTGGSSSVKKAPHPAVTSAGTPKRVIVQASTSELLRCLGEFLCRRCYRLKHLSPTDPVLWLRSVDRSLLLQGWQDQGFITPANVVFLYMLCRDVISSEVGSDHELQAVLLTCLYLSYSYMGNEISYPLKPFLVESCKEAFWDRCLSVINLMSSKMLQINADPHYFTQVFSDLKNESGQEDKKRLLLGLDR
pIC50 [2],Structure (SMILES),pIC50 [1]
5.62,COc1ccc(CNc2nc(C(=O)NC(C)C)nc3c2ncn3C(C)C)cc1,5.64
4.80,COCCNc1nc(C(=O)NCC(C)C)nc2c1ncn2C(C)C,5.14
5.74,COc1ccc(CNc2nc(NC(=O)CC(C)C)nc3c2ncn3C(C)C)cc1,5.64
4.89,COCCNc1nc(C(=O)NC(C)C)nc2c1ncn2C(C)C,5.08
4.72,COc1ccc(C(=O)Nc2nc(NCc3ccc(Cl)cc3)c3ncn(C(C)C)c3n2)cc1,4.40
5.68,CCCC(=O)Nc1nc(NCc2ccc(Cl)cc2)c2ncn(C(C)C)c2n1,5.54
5.80,CC(C)CC(=O)Nc1nc(NCc2ccc(Cl)cc2)c2ncn(C(C)C)c2n1,5.52
5.89,COc1ccc(CNc2nc(NC(=O)C(C)C)nc3c2ncn3C(C)C)cc1,6.03
5.68,COc1ccc(CNc2nc(C(=O)NCC(C)C)nc3c2ncn3C(C)C)cc1,5.62
5.18,COCCNc1nc(NC(=O)CC(C)C)nc2c1ncn2C(C)C,5.02
5.41,CCCC(=O)Nc1nc(NCc2ccc(OC)cc2)c2ncn(C(C)C)c2n1,5.36
5.70,CC(C)NC(=O)c1nc(NCc2ccc(Cl)cc2)c2ncn(C(C)C)c2n1,5.77
5.00,CCCC(=O)Nc1nc(NCCOC)c2ncn(C(C)C)c2n1,4.89
6.05,CC(C)C(=O)Nc1nc(NCc2ccc(Cl)cc2)c2ncn(C(C)C)c2n1,5.92
5.80,COc1ccc(CNc2nc(NC(=O)CC(C)=O)nc3c2ncn3C(C)C)cc1,5.62
,COCCNc1nc(NC(=O)c2ccc(OC)cc2)nc2c1ncn2C(C)C,< 5.00
5.47,COc1ccc(CNc2nc(NC(=O)c3ccc(OC)cc3)nc3c2ncn3C(C)C)cc1,5.34
,COCCNc1nc(NC(=O)CC(C)=O)nc2c1ncn2C(C)C,< 5.00
5.15,COCCNc1nc(NC(=O)C(C)C)nc2c1ncn2C(C)C,
